Experimental data from ChEMBL document CHEMBL5096186, “Design, Synthesis, and Biological Evaluation of Novel Pyrimido[4,5-b]indole Derivatives Against Gram-Negative Multidrug-Resistant Pathogens” (J Med Chem, 2021).
Converted amounts (≈) assume the structure as drawn.

What was measured:
[1] = Volume of distribution at the steady state in Sprague-Dawley rat at 4 mg/kg, iv measured upto 24 hrs by LC-MS/MS analysis; format: ADME, organism-based; settings: in vivo, read-out: Vdss
Method in brief: (§1)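 Male Sprague-Dawley rats, n = 3 per group, single intravenous dose. For 4 mg/kg: 180–280 g rats, vehicle 5% DMSO + 5% EtOH + 40% PEG300 + 50% saline, blood from the retrobulbar vein at 0.05–24 h. For 5 and 20 mg/kg: 180–300 g rats, vehicle 5% DMSO + 5% solutol + 90% saline, sampled at 0.083–24 h. Plasma quantified by LC/MS/MS. Parameters from mean plasma concentration by noncompartmental analysis; values are mean ± standard deviation.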

[2] = Clearance in Sprague-Dawley rat at 4 mg/kg, iv measured upto 24 hrs by LC-MS/MS analysis; format: ADME, organism-based; settings: in vivo; method in brief: as §1
[3] = Elimination half life in Sprague-Dawley rat at 4 mg/kg, iv measured upto 24 hrs by LC-MS/MS analysis; format: ADME, organism-based; settings: in vivo, read-out: beta t1/2 (converted); method in brief: as §1
[4] = MRT in Sprague-Dawley rat at 4 mg/kg, iv measured upto 24 hrs by LC-MS/MS analysis; format: ADME, organism-based; settings: in vivo; method in brief: as §1
[5] = test system: Escherichia coli; experiment: Antibacterial activity against Escherichia coli ATCC 35218 strains 15 1 to 3 assessed as reduction in bacterial growth incubated for 18 to 20 hrs by CLSI based microdilution method; format: functional; settings: time 18-20 hrs
Method in brief: (§2)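 CLSI broth microdilution. Compounds in DMSO (levofloxacin and meropenem in water), serial twofold dilutions in broth, 64 to 0.008 μg/mL. […] Results reported as MIC ranges across strains.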

[6] = test system: Staphylococcus aureus; experiment: Antibacterial activity against methicillin-sensitive Staphylococcus aureus strains 15 1 to 4 assessed as reduction in bacterial growth incubated for 18 to 20 hrs by CLSI based microdilution method; format: functional; settings: time 18-20 hrs
Method in brief: (§3)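 Broth microdilution per CLSI. Compounds dissolved in DMSO (levofloxacin and meropenem in water) as 64 μg/mL stock, then serial twofold dilutions in broth giving 64 to 0.008 μg/mL. […] Clinical isolates tested as several strains per group; racemic GP-1 served as positive control; values given as MIC ranges.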

[7] = test system: Pseudomonas aeruginosa; experiment: Antibacterial activity against multidrug resistant Pseudomonas aeruginosa strains 15 1 to 3 assessed as reduction in bacterial growth incubated for 18 to 20 hrs by CLSI based microdilution method; format: functional; settings: time 18-20 hrs; method in brief: as §3
[8] = test system: Staphylococcus epidermidis; experiment: Antibacterial activity against methicillin-sensitive Staphylococcus epidermidis strains 15 1 to 4 assessed as reduction in bacterial growth incubated for 18 to 20 hrs by CLSI based microdilution method; format: functional; settings: time 18-20 hrs; method in brief: as §3
[9] = test system: Escherichia coli; experiment: Antibacterial activity against ESBL-producing Escherichia coli ATCC 35218 strains 15 1 to 3 assessed as reduction in bacterial growth incubated for 18 to 20 hrs by CLSI based microdilution method; format: functional; settings: time 18-20 hrs; method in brief: as §2
[10] = AUC (0 to infinity) in Sprague-Dawley rat at 4 mg/kg, iv measured upto 24 hrs by LC-MS/MS analysis; format: ADME, organism-based; design: time < 24 hrs, dose 4 mg/kg, route iv; settings: in vivo; method in brief: as §1
[11] = test system: Staphylococcus epidermidis; experiment: Antibacterial activity against methicillin-resistant Staphylococcus epidermidis strains 15 1 to 4 assessed as reduction in bacterial growth incubated for 18 to 20 hrs by CLSI based microdilution method; format: functional; settings: time 18-20 hrs; method in brief: as §3
[12] = test system: Staphylococcus aureus; experiment: Antibacterial activity against methicillin-resistant Staphylococcus aureus strains 15 1 to 4 assessed as reduction in bacterial growth incubated for 18 to 20 hrs by CLSI based microdilution method; format: functional; settings: time 18-20 hrs; method in brief: as §3
[13] = test system: Klebsiella pneumoniae; experiment: Antibacterial activity against KPC2-producing multidrug resistant Klebsiella pneumoniae assessed as reduction in bacterial growth incubated for 18 to 20 hrs by CLSI based microdilution method; format: functional; settings: time 18-20 hrs; method in brief: as §3
[14] = test system: Klebsiella pneumoniae; experiment: Antibacterial activity agains wild type Klebsiella pneumoniae ATCC BAA-1705 assessed as reduction in bacterial growth incubated for 18 to 20 hrs by CLSI based microdilution method; format: functional; settings: time 18-20 hrs; method in brief: as §2
[15] = test system: Acinetobacter baumannii; experiment: Antibacterial activity agains OXA23-producing multidrug resistant Acinetobacter baumannii assessed as reduction in bacterial growth incubated for 18 to 20 hrs by CLSI based microdilution method; format: functional; settings: time 18-20 hrs; method in brief: as §3
[16] = test system: Pseudomonas aeruginosa; experiment: Antibacterial activity against wild type Pseudomonas aeruginosa ATCC 27853 assessed as reduction in bacterial growth incubated for 18 to 20 hrs by CLSI based microdilution method; format: functional; settings: time 18-20 hrs; method in brief: as §2
[17] = test system: Pseudomonas aeruginosa; experiment: Antibacterial activity against IMP4-producing multidrug resistant Pseudomonas aeruginosa assessed as reduction in bacterial growth incubated for 18 to 20 hrs by CLSI based microdilution method; format: functional; settings: time 18-20 hrs; method in brief: as §3
[18] = test system: Escherichia coli; experiment: Antibacterial activity against ESBL-producing multidrug resistant Escherichia coli assessed as reduction in bacterial growth incubated for 18 to 20 hrs by CLSI based microdilution method; format: functional; settings: time 18-20 hrs; method in brief: as §3
[19] = test system: Klebsiella pneumoniae; experiment: Antibacterial activity agains wild type Klebsiella pneumoniae ATCC BAA-2470 assessed as reduction in bacterial growth incubated for 18 to 20 hrs by CLSI based microdilution method; format: functional; settings: time 18-20 hrs; method in brief: as §3
[20] = test system: Acinetobacter baumannii; experiment: Antibacterial activity against wild type Acinetobacter baumannii NCTC 13304 assessed as reduction in bacterial growth incubated for 18 to 20 hrs by CLSI based microdilution method; format: functional; settings: time 18-20 hrs; method in brief: as §3
[21] = test system: Escherichia coli; experiment: Antibacterial activity against multidrug resistant wild type Escherichia coli NCTC 13353 assessed as reduction in bacterial growth incubated for 18 to 20 hrs by CLSI based microdilution method; format: functional; settings: time 18-20 hrs; method in brief: as §3
[22] = test system: Escherichia coli; experiment: Antibacterial activity against multidrug resistant wild type Escherichia coli ATCC BAA-2340 assessed as reduction in bacterial growth incubated for 18 to 20 hrs by CLSI based microdilution method; format: functional; settings: time 18-20 hrs; method in brief: as §3

| SMILES | MIC [5] [µg/mL] | MIC [6] [µg/mL] | MIC [7] [µg/mL] | MIC [8] [µg/mL] | MIC [9] [µg/mL] | MIC [11] [µg/mL] | MIC [12] [µg/mL] | further results |
| --- | --- | --- | --- | --- | --- | --- | --- | --- |
| CCC(CO)=C1CN(c2nc(Oc3cnc(C)nc3)nc3[nH]c4c(NC)cc(F)c(F)c4c23)C1 | 32 (≈ 68.5 µM) | < 0.03 | > 8 | < 0.03 | 0.25 (≈ 0.535 µM) | – | – | Vd [1]: 68.4 L/kg; clearance [2]: 141 mL/min/kg; half-life [3]: 6.5 h; MRT [4]: 8.3 h; AUC(0-inf) [10]: 517 ng·h/mL |
| CNc1cc(F)cc2c1[nH]c1nc(Oc3cnc(C)nc3)nc(N3CCC(=C(C)CN)CC3)c12 | 0.25 (≈ 0.541 µM) | 0.125 (≈ 0.27 µM) | > 8 | 0.03 (≈ 0.0649 µM) | 2 (≈ 4.32 µM) | < 0.008 | 0.125 (≈ 0.27 µM) | – |
| CCC(CN)=C1CN(c2nc(N)nc3[nH]c4c(NC)cc(F)cc4c23)C1 | 2 (≈ 5.63 µM) | > 4 | ≥ 16 | 2 (≈ 5.63 µM) | 4 (≈ 11.3 µM) | 4 (≈ 11.3 µM) | 4 (≈ 11.3 µM) | – |
| CCC(CN)=C1CN(c2nc(Oc3ccc4c(c3)C(=O)NC4)nc3[nH]c4c(NC)cc(F)cc4c23)C1 | > 8 | 0.5 (≈ 1.03 µM) | 16 (≈ 32.8 µM) | 0.06 (≈ 0.123 µM) | 8 (≈ 16.4 µM) | 0.06 (≈ 0.123 µM) | 0.5 (≈ 1.03 µM) | – |
| C[C@H]1COc2c(N3CCN(C)CC3)c(F)cc3c(=O)c(C(=O)O)cn1c23.C[C@H]1COc2c(N3CCN(C)CC3)c(F)cc3c(=O)c(C(=O)O)cn1c23.O [LEVOFLOXACIN] | ≤ 0.03 | 0.25 | 0.5 | 0.125 | – | > 4 | 16 | MIC [13]: ≥ 32 µg/mL; MIC [14]: 64 µg/mL; MIC [15]: 4 µg/mL; MIC [16]: 2 µg/mL; MIC [17]: 4 µg/mL; MIC [18]: 8 µg/mL; MIC [19]: 16 µg/mL; MIC [20]: 4 µg/mL; MIC [21]: 32 µg/mL; MIC [22]: 4 µg/mL |
| CCC(CN)=C1CN(c2nc(Sc3ccc(Br)cn3)nc3[nH]c4c(NC)cc(F)cc4c23)C1 | > 1 | 1 (≈ 1.89 µM) | > 16 | 0.25 (≈ 0.473 µM) | > 2 | 0.25 (≈ 0.473 µM) | 0.5 (≈ 0.946 µM) | – |
| CCC(CN)=C1CN(c2nc(C#N)nc3[nH]c4c(NC)cc(F)cc4c23)C1 | 0.25 (≈ 0.684 µM) | 2 (≈ 5.47 µM) | 16 (≈ 43.8 µM) | 0.25 (≈ 0.684 µM) | 0.5 (≈ 1.37 µM) | 0.5 (≈ 1.37 µM) | 2 (≈ 5.47 µM) | – |
